Molecules are shown by their SMILES.

Consider 18 compounds from ChEMBL document CHEMBL1135880, “Synthesis and X-ray studies of chiral allosteric modifiers of hemoglobin” (J Med Chem, 2002).

Experiment [1] addresses T1, Hemoglobin HbA (Homo sapiens) (UniProt P69905+P68871). The experiment can be described thus: Oxygen pressure in mmHg at which Hb is 50% saturated with oxygen at 50-60 uM heme concentration and in the presence of 0.5 mM effector. The class given is functional.
Experiment [2] concerns the target T1, Hemoglobin HbA (Homo sapiens). The experiment is described as follows: The Hill coefficient at 50% saturation (n50) in the presence of effector. The class given is protein-complex assay. In a few lines:
(§1)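 Human whole blood; DMSO stock 200 mM, final 5 mM effector, DMSO-only control. Duplicate samples equilibrated ~10 min at 37 °C in tonometers against gas mixtures of 2.95%, 5.85% and 8.75% O2 with 5.8% CO2, balance N2. pO2 and sO2 read on blood gas analyzer and co-oximeter. P50 and n50 from nonlinear regression; ΔP50 = P50 effector − P50 control.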

Experiment [3] has the same target. The experiment can be described thus: Ability to right-shift the oxygen equilibrium curves (OECs) quantified by ability to increase in P50 in whole blood analyses. The class given is functional, tissue-based. In short, it runs like this: as §1
Experiment [4] has the same target. The experiment can be described thus: Ability to right-shift the oxygen equilibrium curves (OECs) quantified by ability to increase in P50 at which Hb was 50% saturated with oxygen in the presence of the effector at the concentration of 5 mM. The class given is functional. In short, it runs like this: as §1
Experiment [5] shares this target. The experiment can be described thus: The Hill coefficient at 50% saturation (n50) between 40 and 60% oxygen saturation (n50 control value with no effector present, 2.7). Format: protein-complex assay.
Experiment [6] has the same target. The experiment can be described thus: Ratio of […] (P50 control value with no effector present 5.0 mmHg, in case of DMSO is 4.7 mmHg ). Format: functional.
For experiment [7] the target is unchanged. The experiment is described as follows: The difference in the partial pressure of oxygen at 50% saturated Hb. The class given is functional. In a few lines: as §1
Experiment [8] has the same target. The experiment is described as follows: Ability to right-shift the oxygen equilibrium curves (OECs) quantified by ability to increase in P50 at which Hb was 50% saturated with oxygen in the […] of the effector. Format: functional.
For experiment [9] the target is unchanged. The experiment is described as follows: Ability to right-shift the oxygen equilibrium curves (OECs) quantified by ability to increase in P50 at which Hb was 50% saturated with oxygen in the […] of the effector at the concentration of 5 mM. Format: functional. In short, it runs like this:
as §1

T1 sequence (P68871 2-147 partner limits assumed): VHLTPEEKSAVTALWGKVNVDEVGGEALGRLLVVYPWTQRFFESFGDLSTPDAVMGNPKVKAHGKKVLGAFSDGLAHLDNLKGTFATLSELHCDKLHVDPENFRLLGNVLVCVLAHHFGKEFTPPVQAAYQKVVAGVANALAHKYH
T1 sequence (P69905 2-142 limits assumed): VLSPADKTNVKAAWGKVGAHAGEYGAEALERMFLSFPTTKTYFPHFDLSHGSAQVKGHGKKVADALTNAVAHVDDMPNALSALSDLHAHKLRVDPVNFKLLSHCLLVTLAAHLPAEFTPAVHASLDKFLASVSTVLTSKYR

Turning to `Cc1cc(C)cc(NC(=O)Cc2ccc(OC3(C(=O)N[C@H](CCCCNC(=O)OCc4ccccc4)C(=O)O)CCCC3)cc2)c1`, the P50e in experiment [1] was 22.4 mmHg; in [4] it was 28.2 mmHg; in [8], 27.6 mmHg. In addition, the n50e in experiment [2] worked out at 2.5. The P50c in [3] came out at 27.5 mmHg. In experiment [5], this compound yielded a Hill coefficient (n50) of 2.5. The P50e / P50c in experiment [6] was found to be 4.5. Moreover, the Delta P50 in [7] turned out to be 0.4.
For `CSCC[C@H](NC(=O)C1(Oc2ccc(CC(=O)Nc3cc(C)cc(C)c3)cc2)CCCC1)C(=O)O`, the figures for the P50e in experiment [1], in [4] and in [8] were 18.1 mmHg, 56.8 mmHg and 50.7 mmHg, respectively. Also, the n50e in experiment [2] was 2.3. Besides, the P50c in [3] worked out at 27.1 mmHg. The Hill coefficient (n50) in [5] turned out to be 2.6. In addition, the P50e / P50c in experiment [6] is 3.6. Besides, the Delta P50 in [7] was 26.6.
`Cc1cc(C)cc(NC(=O)Cc2ccc(OC3(C(=O)N[C@@H](CC(C)C)C(=O)O)CCCC3)cc2)c1`: the P50e in experiment [1] turned out to be 21.3 mmHg; in experiment [4] it was 71.3 mmHg; in [8], 70.6 mmHg. In addition, the n50e in experiment [2] was 1.8. Moreover, the P50c in experiment [3] was 29.4 mmHg. This compound had a Hill coefficient (n50) in experiment [5] of 2.7. Further, the P50e / P50c in experiment [6] is 4.3. In experiment [7], this compound returned a Delta P50 of 41.5.
As for `Cc1cc(C)cc(NC(=O)Cc2ccc(OC3(C(=O)N[C@H](CSCc4ccccc4)C(=O)O)CCCC3)cc2)c1`, the P50e in experiment [1] stood at 43 mmHg; in [4], 33.3 mmHg; in [8], 30.6 mmHg. For the same compound, the n50e in experiment [2] was 2.3. Moreover, the P50c in experiment [3] was 24.8 mmHg. In addition, the Hill coefficient (n50) in experiment [5] is 2.1. In experiment [6], the P50e / P50c came out at 8.6. This compound yielded a Delta P50 in [7] of 7.2.
Consider `Cc1cc(C)cc(NC(=O)Cc2ccc(OC3(C(=O)N[C@@H](C(=O)O)C(C)C)CCCC3)cc2)c1`, for which the P50e in experiment [1] stood at 13.9 mmHg; in experiment [4], 57.3 mmHg; in experiment [8], 56.6 mmHg. Also, the n50e in experiment [2] was determined as 1.9. For the same compound, the P50c in [3] came out at 26.7 mmHg. The compound further gave a Hill coefficient (n50) in experiment [5] of 2.6. Also, the P50e / P50c in experiment [6] worked out at 2.8. The Delta P50 in experiment [7] was 30.2.
On to `Cc1cc(C)cc(NC(=O)Cc2ccc(OC3(C(=O)N[C@H](CCCCN)C(=O)O)CCCC3)cc2)c1`, for which the P50e amounted to 8.1 mmHg in [1], 28.6 mmHg in [4] and 26.7 mmHg in [8]. Further, the n50e in experiment [2] worked out at 2.7. In addition, the P50c in experiment [3] was determined as 28.3 mmHg. The compound further had a Hill coefficient (n50) in experiment [5] of 2.4. Further, the P50e / P50c in experiment [6] is 1.6. Moreover, the Delta P50 in [7] is -0.6.
`Cc1cc(C)cc(NC(=O)Cc2ccc(OC3(C(=O)N[C@@H](CCCCN)C(=O)O)CCCC3)cc2)c1`: the P50e is 5.8 mmHg in experiment [1], 29 mmHg in experiment [4] and 27.2 mmHg in [8]. The n50e in experiment [2] was found to be 2.7. Moreover, in experiment [3], the P50c came out at 28.3 mmHg. The compound also returned a Hill coefficient (n50) in experiment [5] of 2.3. In addition, the P50e / P50c in [6] was determined as 1.2. Further, in experiment [7], the Delta P50 was -0.2.
Consider `Cc1cc(C)cc(NC(=O)Cc2ccc(OC3(C(=O)N[C@@H](C)C(=O)O)CCCC3)cc2)c1`, for which the P50e in experiment [1] came to 10.5 mmHg; in experiment [4], 46.2 mmHg; in experiment [8], 42.8 mmHg. Besides, the n50e in experiment [2] amounted to 2.1. Moreover, the P50c in [3] came out at 26.8 mmHg. For the same compound, in [5], the Hill coefficient (n50) is 2.7. Moreover, in experiment [6], the P50e / P50c is 2.1. The Delta P50 in [7] turned out to be 17.6.
Turning to `Cc1cc(C)cc(NC(=O)Cc2ccc(OC3(C(=O)N[C@H](C)C(=O)O)CCCC3)cc2)c1`, the values for the P50e in experiment [1], in experiment [4] and in [8] were 13.8 mmHg, 52.1 mmHg and 50.3 mmHg, respectively. In addition, the n50e in [2] turned out to be 1.7. Further, in experiment [3], the P50c was found to be 29.4 mmHg. In experiment [5], this compound displayed a Hill coefficient (n50) of 2.6. In addition, the P50e / P50c in experiment [6] was determined as 2.8. This compound showed a Delta P50 in [7] of 21.9.
With `Cc1cc(C)cc(NC(=O)Cc2ccc(OC3(C(=O)N[C@H](Cc4ccc5[nH]ccc5c4)C(=O)O)CCCC3)cc2)c1`, the P50e in experiment [1] is 37.1 mmHg; in experiment [4], 49.9 mmHg; in [9], 47.5 mmHg. Besides, in [2], the n50e came out at 2.1. In addition, the P50c in experiment [3] stood at 28.7 mmHg. In experiment [5], this compound came in with a Hill coefficient (n50) of 2.1. For the same compound, the P50e / P50c in experiment [6] was 7.4. The compound also came in with a Delta P50 in experiment [7] of 20.
For the compound `Cc1cc(C)cc(NC(=O)Cc2ccc(OC3(C(=O)N[C@H](CC(=O)O)C(=O)O)CCCC3)cc2)c1`, the values for the P50e in experiment [1], in experiment [4] and in [8] were 16.1 mmHg, 55.3 mmHg and 50.2 mmHg, respectively. Besides, the n50e in experiment [2] is 1.9. For the same compound, the P50c in [3] came to 26.2 mmHg. This compound also registered a Hill coefficient (n50) in experiment [5] of 2.6. Besides, the P50e / P50c in [6] was 3.2. This compound showed a Delta P50 in [7] of 26.6.
As for `Cc1cc(C)cc(NC(=O)Cc2ccc(OC3(C(=O)N4CCC[C@H]4C(=O)O)CCCC3)cc2)c1`, the results for the P50e in experiment [1], in [4] and in experiment [8] were 13.5 mmHg, 42.5 mmHg and 41.1 mmHg, respectively. In addition, the n50e in experiment [2] is 2.3. In addition, the P50c in experiment [3] came to 24.8 mmHg. The compound further returned a Hill coefficient (n50) in [5] of 2.7. Further, the P50e / P50c in [6] is 2.7. Also, the Delta P50 in [7] was 17.
Turning to `Cc1cc(C)cc(NC(=O)Cc2ccc(OC3(C(=O)N[C@@H](Cc4ccccc4)C(=O)O)CCCC3)cc2)c1`, the P50e in experiment [1] stood at 12.4 mmHg; in experiment [4], 67.5 mmHg; in experiment [8], 64.1 mmHg. In addition, the n50e in experiment [2] stood at 1.8. Also, the P50c in experiment [3] is 27.4 mmHg. Besides, in experiment [5], the Hill coefficient (n50) came to 2.7. The P50e / P50c in [6] stood at 2.6. Also, the Delta P50 in experiment [7] worked out at 38.4.
With `Cc1cc(C)cc(NC(=O)Cc2ccc(OC3(C(=O)N[C@H](Cc4ccc(O)cc4)C(=O)O)CCCC3)cc2)c1`, the figures for the P50e in experiment [1], in experiment [4] and in experiment [8] were 48.6 mmHg, 49 mmHg and 47 mmHg, respectively. Further, the n50e in [2] came out at 2. Moreover, the P50c in experiment [3] turned out to be 27.2 mmHg. Also, in [5], the Hill coefficient (n50) was determined as 2.3. Moreover, the P50e / P50c in [6] is 9.7. In [7], this compound displayed a Delta P50 of 20.8.
On to `Cc1cc(C)cc(NC(=O)Cc2ccc(OC3(C(=O)NCC(=O)O)CCCC3)cc2)c1`, for which the P50e in [1] came to 12 mmHg; in [4], 52.6 mmHg; in [8], 50 mmHg. Also, the n50e in [2] was 2.1. Moreover, in experiment [3], the P50c came out at 26.2 mmHg. The compound also returned a Hill coefficient (n50) in [5] of 2.6. Moreover, the P50e / P50c in experiment [6] was determined as 2.4. Moreover, the Delta P50 in experiment [7] is 25.1.
Turning to `Cc1cc(C)cc(NC(=O)Cc2ccc(OC3(C(=O)N[C@@H](Cc4ccc5[nH]ccc5c4)C(=O)O)CCCC3)cc2)c1`, the values for the P50e in experiment [1], in experiment [4] and in experiment [8] were 37 mmHg, 48.8 mmHg and 47.2 mmHg, respectively. Also, the n50e in experiment [2] was determined as 2. For the same compound, the P50c in experiment [3] came out at 27.9 mmHg. In addition, the Hill coefficient (n50) in experiment [5] was 2.3. In addition, the P50e / P50c in [6] amounted to 7.4. The Delta P50 in experiment [7] came to 20.2.
Consider `Cc1cc(C)cc(NC(=O)Cc2ccc(OC3(C(=O)N[C@@H](CCCCNC(=O)OCc4ccccc4)C(=O)O)CCCC3)cc2)c1`, for which the P50e in experiment [1] was 29.5 mmHg; in [4] it was 45 mmHg; in [8], 39.5 mmHg. For the same compound, the n50e in [2] was 2.1. The P50c in experiment [3] was determined as 28.3 mmHg. In experiment [5], this compound displayed a Hill coefficient (n50) of 2.4. Besides, the P50e / P50c in [6] worked out at 5.9. This compound had a Delta P50 in experiment [7] of 14.
Take `Cc1cc(C)cc(NC(=O)Cc2ccc(OC3(C(=O)N[C@H](Cc4ccccc4)C(=O)O)CCCC3)cc2)c1`: the P50e in [1] turned out to be 8.2 mmHg; in experiment [4], 49.8 mmHg; in experiment [8], 48.1 mmHg. Also, in experiment [2], the n50e is 1.9. In addition, the P50c in [3] was determined as 28.7 mmHg. In experiment [5], this compound returned a Hill coefficient (n50) of 2.6. Further, the P50e / P50c in [6] came to 1.7. The Delta P50 in experiment [7] was determined as 20.3.
